In assay [1] the test system is Rattus norvegicus. As to the kind of experiment: Antiinflammatory activity in Wistar rat assessed as inhibition of carrageenan-induced paw edema at 50 mg/kg, ip administered 30 mins prior to carrageenan challenge measured after 3 hrs relative to vehicle-treated control. The class given is functional. To be noted: route intraperitoneal. In short, it runs like this: (§1)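 Adult male Wistar rats (150–170 g), fasted overnight with water, n = 6 per group. Vehicle (Tween 80/absolute ethanol/0.9 % saline 1:1:18; 2.5 ml/kg) or drug given i.p. 30 min before 0.05 ml of 1 % carrageenan into the left hind paw. Paw volume to the tibiotarsal joint measured by plethysmometer at 0, 1, 3, 5 h. Oedema = VT − V0; % inhibition against vehicle controls. Mean ± SEM, Student's t test.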
(Carrageenan injected into the paw causes an acute inflammation.)

For assay [2], the system named is Rattus norvegicus. As to the kind of experiment: Gastroprotective activity in Wistar rat assessed as inhibition of HCl/ethanol-induced gastric ulcer at 100 mg/kg, ip administered 30 mins prior to HCl/ethanol challenge measured after 1 hr relative to vehicle-treated control. In kind it is functional. Particulars: Stomach, route intraperitoneal. In short, it runs like this:
(§2)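 Male Wistar rats (150–170 g), fasted 24 h, six per group. Vehicle (Tween 80/ethanol/saline 1/1/18) or treatment given i.p.; 30 min later, oral 150 mM HCl/EtOH (40:60, v/v), 1 ml/100 g. Killed 1 h afterwards. Stomachs opened along the greater curvature and stretched out. Summed lesion length (mm) taken as lesion index; % inhibition against vehicle controls. Mean ± SEM, Student's t test.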

Assay [3] has as its system Rattus norvegicus. Kind of assay: Gastroprotective activity in Wistar rat assessed as inhibition of HCl/ethanol-induced gastric ulcer at 50 mg/kg, ip administered 30 mins prior to HCl/ethanol challenge measured after 1 hr relative to vehicle-treated control. Particulars: Stomach, route intraperitoneal. In kind it is functional. In short, it runs like this:
as §2

The test system of assay [4] is Rattus norvegicus. Kind of assay: Antiinflammatory activity in Wistar rat assessed as inhibition of carrageenan-induced paw edema at 100 mg/kg, ip administered 30 mins prior to carrageenan challenge measured after 1 hr relative to vehicle-treated control. The class given is functional. To be noted: route intraperitoneal. Put shortly:
as §1

For assay [5], the system named is Rattus norvegicus. Kind of assay: Antiinflammatory activity in Wistar rat assessed as inhibition of carrageenan-induced paw edema at 100 mg/kg, ip administered 30 mins prior to carrageenan challenge measured after 5 hrs relative to vehicle-treated control. Particulars: route intraperitoneal. The class given is functional. In short, it runs like this: as §1
For assay [6], the system named is Rattus norvegicus. As to the kind of experiment: Antiinflammatory activity in Wistar rat assessed as inhibition of carrageenan-induced paw edema at 100 mg/kg, ip administered 30 mins prior to carrageenan challenge measured after 3 hrs relative to vehicle-treated control. In kind it is functional. To be noted: route intraperitoneal. Put shortly:
as §1

Assay [7] relates to Rattus norvegicus. As to the kind of experiment: Antiinflammatory activity in Wistar rat assessed as inhibition of carrageenan-induced paw edema at 50 mg/kg, ip administered 30 mins prior to carrageenan challenge measured after 5 hrs relative to vehicle-treated control. The class given is functional. To be noted: route intraperitoneal. Put shortly:
as §1

In assay [8] the test system is Rattus norvegicus. Kind of assay: Antiinflammatory activity in ip dosed Wistar rat assessed as inhibition of carrageenan-induced paw edema administered 30 mins prior to carrageenan challenge measured after 1 to 5 hrs relative to vehicle-treated control. In kind it is functional, organism-based. In short, it runs like this: as §1
For assay [9], the system named is Rattus norvegicus. Kind of assay: Antiinflammatory activity in Wistar rat assessed as inhibition of carrageenan-induced paw edema at 50 mg/kg, ip administered 30 mins prior to carrageenan challenge measured after 1 hr relative to vehicle-treated control. The class given is functional. To be noted: route intraperitoneal. Put shortly: as §1

Our source for the inhibition in vivo and inhibition values is ChEMBL document CHEMBL2429857, “Synthesis and pharmacological evaluation of pyrazolopyrimidopyrimidine derivatives: anti-inflammatory agents with gastroprotective effect in rats” (2013).

`CCOC(=O)c1c(C)nc2c3c(C)nn(-c4ccccc4)c3ncn2c1=N`: the inhibition in vivo at 50 mg/kg with Rattus norvegicus [1] is 60%; with Rattus norvegicus [3] it was 72.5%; with Rattus norvegicus [7], 59.4%; in the assay with Rattus norvegicus [9], 62.3%. Also, the inhibition in vivo at 100 mg/kg with Rattus norvegicus [2] turned out to be 91.4%; in the assay with Rattus norvegicus [4] it was 94.2%; with Rattus norvegicus [5] it was 68.8%; in the assay on Rattus norvegicus [6], 82.8%. The inhibition result with Rattus norvegicus [8] was “Dose-dependent effect”.

`CCOC(=O)c1c(CC)nc2c3c(C)nn(-c4ccccc4)c3ncn2c1=N`: the inhibition in vivo at 50 mg/kg came to 28.8% in the assay on Rattus norvegicus [1], 40.2% in the assay with Rattus norvegicus [3], 25.1% in the assay with Rattus norvegicus [7] and 32% in the assay with Rattus norvegicus [9]. In addition, the inhibition in vivo at 100 mg/kg in the assay with Rattus norvegicus [2] worked out at 52.2%; in the assay with Rattus norvegicus [4], 65.7%; in the assay with Rattus norvegicus [5], 40.2%; in the assay on Rattus norvegicus [6] it was 42.9%. Moreover, the inhibition entry in the assay on Rattus norvegicus [8] was “Dose-dependent effect”.

`Cc1nc2c3c(C)nn(-c4ccccc4)c3ncn2c(=N)c1C#N`: the inhibition in vivo at 50 mg/kg is 59% with Rattus norvegicus [1], 68.4% in the assay with Rattus norvegicus [3], 58% with Rattus norvegicus [7] and 59.2% with Rattus norvegicus [9]. The inhibition in vivo at 100 mg/kg is 92.2% in the assay with Rattus norvegicus [4], 62.8% with Rattus norvegicus [5] and 71.4% with Rattus norvegicus [6]. For the same compound, in the assay with Rattus norvegicus [8], the inhibition entry was “Dose-dependent effect”.

As to `CN/C(=N\CCSCc1nc[nH]c1C)NC#N` [CIMETIDINE], in the assay with Rattus norvegicus [2], the inhibition in vivo at 100 mg/kg stood at 74%.

Take `Cc1nn(-c2ccccc2)c2ncn3c(=N)c(C#N)cnc3c12`: the inhibition in vivo at 50 mg/kg came to 40.6% with Rattus norvegicus [1], 48.6% in the assay on Rattus norvegicus [3], 39.8% in the assay with Rattus norvegicus [7] and 42.6% in the assay on Rattus norvegicus [9]. The inhibition in vivo at 100 mg/kg was 64.7% in the assay on Rattus norvegicus [2], 80.4% in the assay on Rattus norvegicus [4], 58.1% in the assay on Rattus norvegicus [5] and 56.8% in the assay with Rattus norvegicus [6]. Moreover, the inhibition result in the assay on Rattus norvegicus [8] is “Dose-dependent effect”.

As usually defined, the inhibition in vivo is the relative decrease from the control value, in per cent.
